Screening results from PubChem BioAssay.
JMJD2C inh = inhibitors of GASC-1 histone demethylase, primary screen, biochemical, fluorescence, DELFIA europium; Lysine-specific demethylase 4C (Homo sapiens), Q9H3R0; inhibition, % at 2.35 µM; actives 0.069% (n = 330,000); GST-JMJD2C(1-420) H3K9me3 demethylation;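 active = more than half of a compound's replicate wells show inhibition beyond 50%, single wells judged on their own value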;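 note: signal counts dimethyl H3K9 product captured on neutravidin plate; 0% = median of DMSO wells and 100% = 0.3 times that DMSO median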
Target sequence (Q9H3R0 1-420 limits assumed): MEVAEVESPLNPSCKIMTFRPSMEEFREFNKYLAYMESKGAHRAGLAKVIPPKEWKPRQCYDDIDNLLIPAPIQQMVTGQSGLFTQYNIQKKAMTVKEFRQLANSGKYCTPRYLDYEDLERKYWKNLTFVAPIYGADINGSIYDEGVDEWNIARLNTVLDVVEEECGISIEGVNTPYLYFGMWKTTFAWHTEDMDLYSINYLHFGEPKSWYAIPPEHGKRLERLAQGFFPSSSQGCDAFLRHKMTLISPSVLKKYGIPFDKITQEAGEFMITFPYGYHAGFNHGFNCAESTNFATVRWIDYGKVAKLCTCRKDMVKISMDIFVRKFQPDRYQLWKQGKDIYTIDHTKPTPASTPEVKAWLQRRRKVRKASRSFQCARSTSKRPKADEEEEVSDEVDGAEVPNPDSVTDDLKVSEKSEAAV
T cell HTS = modulators of CD8 T cell-vesicle binding, primary screen, mouse 2C CD8+ T cells, flow cytometry; actives 0.068% (n = 330,000); response (vesicle binding), % at 7 µM; 2C CD8+ T cell-vesicle binding; hits give low values;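 active = response, share of CD8 T cells binding vesicles, and their 90th percentile fluorescence all below set limits, cut at about 80% in these data, passing the limit was not always enough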;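 note: values below 100% mean blocked vesicle binding to the CD8+ T cells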
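Assay system – 2C mouse CD8+ T cells · Also added – QL9-loaded Drosophila micro-vesicles · Timing – Cell–vesicle co-incubation 1.5 h at 37 °C, staining 20 min on ice · Signal – flow cytometry of vesicle-bound cells · Measure – percent CD8+ FL2 mean versus row control · Controls – Peptide-free naked vesicles (low) and QL9 vesicles with 0.7% DMSO vehicle (high)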
SUMO Mot1 rescue = yeast Mot1-301 growth rescue at high temperature, primary screen, SUMOylation pathway inhibitor project, S. cerevisiae, ATP luminescence, 38.5C; S. cerevisiae Mot1-301 growth rescue; percent above DMSO median, 100 means doubled; actives 1% (n = 320,000); AID 2716, 2010; growth rescue, % at 18.8 µM;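 active = every valid replicate shows activation above 250% relative to neutral control wells; inactive = the rest, any valid replicate at or below 250%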;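 note: OY570 slx delta 5 strain wells were the positive control but not used for scaling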
HIF act = HIF pathway transcriptional activators, primary screen, cell-based, U2OS HRE-luciferase, luminescence | U2OS HRE-luciferase reporter; normalized: DMSO 0%, desferrioxamine 100% | activation, % at 7.5 µM (by protocol) | actives 0.32% (n = 300,000) | AID 1910, 2009;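 active = mean activation of at least 10% of the iron chelator positive control signal, with at least half of replicates also reaching 10%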
* hit, by the source's call; i = inactive; nt = not tested or not shown; + = active, no number. An excerpt weighted towards active compounds, which were near 1.4% of everything screened.

SMILES | JMJD2C inh | T cell HTS | SUMO Mot1 rescue | HIF act
CCNC(=O)NC(=O)C(C)OC(=O)c1cccn1C (centres undefined) | 4 | 555 | 7 | 0
CCOC(=O)C1CCN(CC(=O)c2ccc(O)c(C)c2O)CC1 | 11 | 392 | -33 | 0
Cc1ccc(CCC2C3=C(CCCC3=O)OC3=C2C(=O)CCC3)cc1 | 0 | 0.0* | -13 | 0
COC(=O)CC1C(=O)NCCN1C(=O)c1cc([N+](=O)[O-])ccc1Cl (centres undefined) | -4 | 306 | 180 | 0
S=C(Nc1ccccn1)c1ccccn1 | -14 | 12* | -4 | 3
Oc1ccc(CN2CCc3ccccc3C2)c2cccnc12 | -21 | 136 | -15 | 159*
Cc1cccc(-c2noc(CN(C)S(=O)(=O)c3cc(Cl)ccc3Cl)n2)c1 | -8 | 606 | 0 | 168*
CC(=O)Nc1ccccc1NC(=O)c1ccccc1 | -21 | 250 | -12 | 0
CCN(CC)c1ccc(/C=N/NC(=O)CNC(=O)C2COc3ccccc3O2)c(O)c1 (centres undefined) | -74 | 171 | 174 | 19*
COc1ccc(Nc2oc(-c3ccccc3F)nc2C#N)cc1 | -26 | 484 | -14 | 4
Cc1ccc([N+](=O)[O-])cc1N/C=C1\CCCCC1=O | -21 | 164 | + | 2
COc1ccc(S(=O)(=O)N2CCCCC2)cc1C(=O)N1CCCC1 | -5 | 0.0* | 33 | 0
Cc1cc(CN(C)Cc2cn(C)nc2-c2ccc(Oc3ccccc3)cc2)on1 | 2 | 177 | 14 | 0
CC(C)Cn1c(=S)[nH]c2cc(Cl)ccc21 | 5 | 200 | -4 | -1
Cc1cc(C)cc(N2CC(C(=O)OCC(=O)Nc3cc(C)on3)CC2=O)c1 (centres undefined) | 8 | 321 | -11 | 1
CCS(=O)(=O)c1nc(S(=O)(=O)c2ccc(Cl)cc2)c(N2CCN(CCO)CC2)s1 | -5 | 282 | 4 | 0
O=C(Nc1cccc(-c2cn3ccccc3n2)c1)C1CC1 | 1 | 289 | nt | 37*
COc1cccc(C(=O)Nc2ccc(C(F)(F)F)n(C)c2=O)c1 | -3 | 217 | 84 | 2
CSc1ncccc1C(=O)OCC(=O)NCc1ccc2c(c1)OCO2 | 0 | 216 | 294* | 0
O=C(CN1C(=O)NC2(CCCCCCC2)C1=O)NC(=O)NCc1ccco1 | -5 | 399 | 337* | 0
COc1ccc(NC(=O)CSc2nc(N)c(C(=O)Nc3ccc(N(C)C)cc3)s2)cc1 | 1 | 249 | -11 | 3
c1cncc(CNc2ncnc3sccc23)c1 | -7 | 366 | 0 | 0
C/C(=N\Nc1ccc2nncn2n1)c1cccs1 | 4 | 490 | 34 | 1
O=C(COc1coc(CN2CCN(c3cccc(Cl)c3)CC2)cc1=O)NC1CCCC1 | -8 | 793 | nt | 0
CCOC(=O)C1CCN(CC(C)(C)NS(=O)(=O)c2ccc(Cl)cc2)CC1 | nt | 294 | 338* | 0
SMILES | JMJD2C inh | T cell HTS | SUMO Mot1 rescue | HIF act
OCCCNc1c2ccccc2nc2ccccc12 | -1 | 379 | 16 | 16*
CSCCC1NC(=O)N(CC(=O)N2CCc3ccccc3C2)C1=O (centres undefined) | 11 | 35 | 11 | nt
O=C(NCc1ccco1)/C(=C/c1ccc(Br)cc1)NC(=O)c1ccco1 | 2 | 420 | -1 | 0
N#Cc1cc(NC(=O)c2ccc(F)cc2)c(=O)n2c1[nH]c1ccccc12 | -15 | 211 | -3 | 1
CC(=O)N(O)CCCCCNC(=O)CCC(=O)N(O)CCCCCNC(=O)CCC(=O)N(O)CCCCCN | -11 | 129 | 8 | 19*
C=CCOc1ccc(C2NC(=S)NC(c3ccccc3)=C2C(C)=O)cc1OC (centres undefined) | -1 | 27* | -30 | 0
O=C(N/N=C/c1cc(Br)ccc1O)C(=O)Nc1ccccc1OC(F)(F)C(F)F | -19 | 643 | 2 | 12*
O=C1CC(c2ccccc2)CC(O)=C1C=NCCN1CCNCC1 (centres undefined) | 11 | 225 | -8 | -1
CNC(=S)NNC(=O)c1noc(C)c1C(=O)N1CCN(C(c2ccccc2)c2ccccc2)CC1 | 7 | 204 | 11 | 0
CS(=O)(=O)N1CCC(Oc2ccccc2C(=O)NC(C2CC2)C2CC2)CC1 | -3 | 291 | 834* | 0
Cc1cccc(NC2=NCC(=O)N2Cc2cccs2)c1 | 1 | 266 | -4 | 0
CCN(CC)CCNC1=NCCn2c1cc1cc(OC)ccc12 | -22 | 285 | 184 | 0
Cc1ccccc1-c1nnc(CN2CCN(C(=O)c3ccco3)CC2)o1 | -19 | 262 | -15 | -9
O=C(NC(=S)Nc1ccccn1)c1cccc([N+](=O)[O-])c1 | 4 | 84 | 3 | 709*
COC(=O)c1cc(S(=O)(=O)NCc2ccccc2OC)cn1C | -6 | 299 | 25 | 71*
COc1cccc(-c2nnc(N(C)C(=O)C3CCOC3)s2)c1 (centres undefined) | 1 | 279 | 344* | 5
COc1cc(F)c(S(=O)(=O)N2CCOc3ccccc32)cc1OC | 3 | 88 | 364 | -1
COc1ccc(CC(=O)NNC(=S)NCC2CC2)cc1OC | -2 | 561 | 84 | 30*
COc1cc2[nH]c3c(=O)n4c(nc3c2cc1OC)SCCC4 | -6 | 193 | 354 | 1
CCCCn1cc(S(=O)(=O)c2ccccc2)c(=O)c2cc(C)ccc21 | -4 | 325 | 45 | 0
CC(C)CC(=O)NC(c1cccs1)c1ccc2cccnc2c1O (centres undefined) | -16 | 84 | -4 | 68*
Cc1ccccc1NC1(C#N)C(=O)Nc2ccccc21 (centres undefined) | 5 | 152 | 348* | 0
COc1ccccc1N1CCN(Cc2cc(Br)c(O)c3ncccc23)CC1 | -3 | 380 | -20 | 12*
CCN(C(=S)NC(=O)c1ccco1)c1cccc2ccccc12 | 0 | 550 | 4 | nt
Nc1ccc(C(=O)N/N=C\c2cc(N=Nc3cccc4ccccc34)ccc2O)cc1 | nt | 405 | 18 | 14*
Cc1ccc(-n2nnnc2CNC(=O)c2ccc3c(c2)OCO3)cc1C | 5 | 199 | 330* | 0
CS(=O)(=O)c1cccc(-c2nnc(NC(=O)CCS(=O)(=O)c3ccccc3)o2)c1 | 13 | 371 | -7 | -8
Nc1nc(-c2ccccn2)nc(N)c1Cc1ccc(Cl)cc1Cl | 25 | 371 | 101 | 15*
O=c1[nH]c2ccc(S(=O)(=O)N3CCCCC3)cc2[nH]c1=O | -8 | 219 | -26 | 0
